Published values gathered from unrelated publications.
Protocols differ between the studies behind these lines.
Mode: agonist
ADRB2: Beta-2 adrenergic receptor (ADRB2, Homo sapiens, UniProt P07550)
AHR: Aryl hydrocarbon receptor (AHR, Homo sapiens, UniProt P35869)
CNR2: Cannabinoid receptor 2 (CNR2, Homo sapiens, UniProt P34972)
MC5R: Melanocortin receptor 5 (MC5R, Homo sapiens, UniProt P33032)

SMILES	target	observed	method	EC50 [nM]
COc1ccc(CNC(=S)NC(C)(C)C)cc1	ADRB2	calcium signal	fluorescence	1900
CC(C)OC(=O)c1cccc(C(=O)c2c[nH]c3ccccc23)n1	AHR	reporter gene	luciferase	> 10000
CC1CCN(C(NC(=O)c2ccc(C(C)(C)C)cc2)C(Cl)(Cl)Cl)CC1 (stereo not drawn)	CNR2	cAMP	TR-FRET	50.1
CSCC[C@H](NC(=O)[C@@H](NC(=O)[C@@H](N)Cc1ccc(O)cc1)C(C)C)C(=O)NCC(=O)N[C@@H](Cc1c[nH]cn1)C(=O)N[C@@H](Cc1ccccc1)C(=O)N[C@@H](CCCNC(=N)N)C(=O)N[C@@H](Cc1c[nH]c2ccccc12)C(=O)N[C@@H](CC(=O)O)C(=O)N[C@@H](CCCNC(=N)N)C(=O)O	MC5R	reporter gene		7360
COC(=O)c1ccccc1C(=O)c1c[nH]c2ccccc12	AHR	reporter gene	luciferase	> 10000
N=C(N)NCCC[C@H](NC(=O)[C@H](Cc1ccccc1)NC(=O)[C@@H](N)Cc1cnc[nH]1)C(=O)N[C@@H](Cc1c[nH]c2ccccc12)C(=O)O	MC5R	reporter gene		> 100000
O=c1ccn([C@@H]2O[C@H](COP(=O)(O)OP(=O)(O)O)[C@@H](O)[C@H]2O)c(=O)[nH]1	P2Y purinoceptor 6 (P2RY6, Homo sapiens, UniProt Q15077)	inositol phosphate		295
CSCC[C@H](NC(=O)[C@@H](NC(=O)[C@@H](N)Cc1ccc(O)cc1)C(C)C)C(=O)NCC(=O)N[C@@H](Cc1c[nH]cn1)C(=O)N[C@@H](Cc1ccccc1)C(=O)N[C@@H](CCCNC(=N)N)C(=O)N[C@@H](Cc1c[nH]c2ccccc12)C(=O)O	MC5R	reporter gene		23900
c1ccc(Nc2nc3ccccc3nc2Nc2ccccc2)cc1	CNR2	cAMP	TR-FRET	25.1
CCOC(=O)[C@](CC)(CCCS(=O)(=O)CCOCCOCCNC(=O)OC(C)(C)C)NC(=O)c1ccc(C2CC2)c(Cc2ccc(F)cc2)n1	CNR2	cAMP		17
Cc1ccc(-n2c(C)ccc2C)c2c1CC(C)(C)O2	ADRB2	calcium signal	fluorescence	65000
COC(=O)c1cccc(C(=O)c2c[nH]c3ccc(Cl)cc23)n1	AHR	reporter gene	luciferase	32
